In publication PMC13386513 (Journal of medicinal chemistry, 2025):

Tests used:
SH-SY5Y cells = experiment: Cytotoxicity of the ligands alone, cell viability; type: cell-based; conditions: 8 μM
[1] = tested on: p-tau-treated SH-SY5Y cells; experiment: Cell morphology by contrast microscopy; type: cell-based, human; conditions: p-tau 0.5 μM plus ligand 1 5 μM, 24 h
[2] = tested on: TNFα, IL1β, IRF3 expression in SH-SY5Y cells; experiment: qRT-PCR of pro-inflammatory factors in p-tau-treated cells; type: cell-based, human; conditions: p-tau 0.5 μM plus ligand 5 μM, 24 h
[3] = tested on: Xbp1s, P58ipk, ATF4 expression in SH-SY5Y cells; experiment: qRT-PCR of ER stress response induced by tunicamycin or thapsigargin; type: cell-based, human; conditions: 24 h
p-tau = p-tau (Homo sapiens, UniProt P10636); experiment: Transmission electron microscopy of p-tau; conditions: p-tau 10 μM, 24 h incubation, 37 °C, Tris pH 7.4
[4] = tested on: ATF4, CHOP, GADD34, TRB3 expression in SH-SY5Y cells; experiment: qRT-PCR of ER stress-associated pro-apoptotic factors in p-tau-treated cells; type: cell-based, human; conditions: p-tau 0.5 μM plus ligand 5 μM, 24 h
[5] = tested on: spliced Xbp1 mRNA, BiP, ERdj4 expression in SH-SY5Y cells; experiment: qRT-PCR of ER stress markers and UPR mediators in p-tau-treated cells; type: cell-based, human; conditions: p-tau 0.5 μM plus ligand 5 μM, 24 h
[6] = tested on: p-tau-treated SH-SY5Y cells; experiment: Cytoprotective activity against p-tau, cell viability; type: cell-based, human; conditions: 0.5 μM p-tau overnight, compound 8 μM
Outline: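 SH-SY5Y cells (passage 8–19; EMEM/F12, 10% FBS, 1% Pen-Strep) seeded 40,000/well in 24-well plates and grown overnight. Pretreated with test compound for 12 h, then exposed overnight to recombinant p-tau (E. coli BL21-expressed, heat-treated, TEV-cleaved). CCK-8 added for 2 h at 37 °C; OD read at 450 nm. Normalized to no-treatment mean; relative viability expressed against p-tau-only treatment.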

heparanase = conditions: previous report; cited from earlier work

Sequence of p-tau (P10636 1-412 isoform P10636-7): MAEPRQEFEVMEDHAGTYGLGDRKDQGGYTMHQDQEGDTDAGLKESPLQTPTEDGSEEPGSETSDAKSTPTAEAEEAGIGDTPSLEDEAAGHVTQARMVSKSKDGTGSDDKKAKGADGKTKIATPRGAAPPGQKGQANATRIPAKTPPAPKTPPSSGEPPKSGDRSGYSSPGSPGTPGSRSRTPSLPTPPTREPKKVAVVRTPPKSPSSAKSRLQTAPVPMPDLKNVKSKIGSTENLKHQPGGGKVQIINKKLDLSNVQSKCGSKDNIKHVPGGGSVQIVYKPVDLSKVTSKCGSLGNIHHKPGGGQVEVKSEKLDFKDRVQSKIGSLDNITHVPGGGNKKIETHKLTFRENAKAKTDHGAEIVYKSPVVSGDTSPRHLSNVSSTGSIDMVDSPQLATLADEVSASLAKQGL

SMILES	cytotoxicity of the compound alone (SH-SY5Y cells)	cell density and morphology [1]	p-tau-induced inflammatory response (IL1β, TNFα, IRF3 expression) [2]	Tg-induced ER stress response (Xbp1s, P58ipk, ATF4) ([3]; Tg 0.5 μM plus ligand 1 5 μM)	Tm-induced ER stress response (Xbp1s, P58ipk, ATF4) ([3]; Tm 5 μg/mL plus ligand 1 5 μM)	morphology of p-tau (TEM) (p-tau)	expression of ATF4, CHOP, GADD34 and TRB3 [4]	expression of spliced Xbp1 mRNA, BiP and ERdj4 (p-tau-induced ER stress response/UPR) [5]	relative viability [6]	heparanase inhibition (heparanase)
COC(=O)[C@]12CCC(C)(C)C[C@H]1C1=CCC3[C@@]4(C)CC[C@H](O[C@@H]5O[C@H](COS(=O)(=O)O)[C@@H](O[C@@H]6O[C@H](C(=O)O)[C@@H](O[C@H]7O[C@H](COS(=O)(=O)O)[C@@H](O)[C@H](O)[C@H]7NS(=O)(=O)O)[C@H](O)[C@H]6O)[C@H](O)[C@H]5NS(=O)(=O)O)C(C)(C)C4CC[C@@]3(C)C1(C)CC2 (stereo partly drawn) [Compound 1, 3β-(2-N-Sulfo-2-deoxy-6-O-sulfo-α-D-glucopyranosyl-(1 → 4)-β-D-glucopyranosyluronate-(1 → 4)-2-N-sulfo-2-deoxy-6-O-sulfo-β-D-glucopyranosyloxy)-methyloleanolate]	did not exhibit cytotoxicity	remarkably recovered cell density and morphology	able to protect cells	failed to attenuate	failed to attenuate	reorganization of p-tau from an amorphous structure into more ordered clusters	significantly lowered	strong protective effects	around 0.6	–
O=C(O)[C@H]1O[C@@H](O[C@H]2[C@H](O)[C@@H](NS(=O)(=O)O)[C@H](OCCNS(=O)(=O)O)O[C@@H]2COS(=O)(=O)O)[C@H](O)[C@@H](O)[C@@H]1O[C@H]1O[C@H](COS(=O)(=O)O)[C@@H](O)[C@H](O)[C@H]1NS(=O)(=O)O [Compound 2]	did not exhibit cytotoxicity	–	did not offer protection	–	–	–	did not reduce	did not offer protection	0.3	potent heparanase inhibitor
COC(=O)[C@]12CCC(C)(C)C[C@H]1C1=CCC3[C@@]4(C)CC[C@H](O)C(C)(C)C4CC[C@@]3(C)C1(C)CC2 (stereo partly drawn) [OAME, oleanolic acid methyl ester, reference compound]	did not exhibit cytotoxicity	–	–	–	–	–	–	–	–	–
CN1CCc2cccc3c2[C@H]1Cc1ccc(O)c(O)c1-3 [apomorphine, reference compound]	–	–	–	–	–	reorganization of p-tau from an amorphous structure into more ordered clusters	–	–	0.7	–
